{"source": "ChEMBL document CHEMBL1143202", "key": {"Rattus norvegicus [1]": {"species": "Rattus norvegicus", "assay": "Effect on oxygen consumption rate in Wistar Albino rat liver mitochondria assessed as inhibition in state 3 respiration at 200 uM in presence of succinate relative to control", "type": "functional", "set-up": "scale not given: the % may be the effect or the level left", "in_short": "(§1)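 Isolated rat liver mitochondria respiring on glutamate or succinate as substrate; oxygen consumption recorded. State 3 is the rate after ADP addition and state 4 the rate after ADP is exhausted. The respiratory control coefficient (RCC) and ADP/O ratio were determined in the same runs. Flavone tested across 25–200 μM.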"}, "Rattus norvegicus [2]": {"species": "Rattus norvegicus", "assay": "Inhibition of NADH-cytochrome c reductase in Wistar Albino rat liver mitochondria at 75 uM relative to control", "set-up": "scale not given: the % may be the effect or the level left"}, "Rattus norvegicus [3]": {"species": "Rattus norvegicus", "assay": "Inhibition of ATPase in Wistar Albino rat livers intact mitochondria at 50 uM relative to control", "set-up": "scale not given: the % may be the effect or the level left"}, "Rattus norvegicus [4]": {"species": "Rattus norvegicus", "assay": "Inhibition of NADH dehydrogenase in Wistar Albino rat liver mitochondria at 100 uM relative to control", "set-up": "scale not given: the % may be the effect or the level left"}, "Rattus norvegicus [5]": {"species": "Rattus norvegicus", "assay": "Inhibition of succinate dehydrogenase in Wistar Albino rat liver mitochondria at 200 uM relative to control", "set-up": "scale not given: the % may be the effect or the level left"}, "Rattus norvegicus [6]": {"species": "Rattus norvegicus", "assay": "Inhibition of ATPase in Wistar Albino rat livers intact mitochondria at 25 uM relative to control", "set-up": "scale not given: the % may be the effect or the level left"}, "Rattus norvegicus [7]": {"species": "Rattus norvegicus", "assay": "Inhibition of succinate oxidase in Wistar Albino rat liver mitochondria at 200 uM relative to control", "set-up": "scale not given: the % may be the effect or the level left"}, "Rattus norvegicus [8]": {"species": "Rattus norvegicus", "assay": "Effect on oxygen consumption rate in Wistar Albino rat liver mitochondria assessed as inhibition in state 4 respiration at 100 uM in presence of sodium glutamate relative to control", "type": "functional", "set-up": "scale not given: the % may be the effect or the level left", "in_short": "as §1"}, "Rattus norvegicus [9]": {"species": "Rattus norvegicus", "assay": "Effect on respiratory control coefficient in Wistar Albino rat liver mitochondria at 75 uM in presence of sodium glutamate relative to control", "type": "functional", "in_short": "as §1"}, "Rattus norvegicus [10]": {"species": "Rattus norvegicus", "assay": "Inhibition of succinate oxidase in Wistar Albino rat liver mitochondria at 50 uM relative to control", "set-up": "scale not given: the % may be the effect or the level left"}, "Rattus norvegicus [11]": {"species": "Rattus norvegicus", "assay": "Effect on respiratory control coefficient in Wistar Albino rat liver mitochondria at 50 uM in presence of succinate relative to control", "type": "functional", "in_short": "as §1"}, "Rattus norvegicus [12]": {"species": "Rattus norvegicus", "assay": "Inhibition of succinate-cytochrome c reductase in Wistar Albino rat liver mitochondria at 50 uM relative to control", "set-up": "scale not given: the % may be the effect or the level left"}, "Rattus norvegicus [13]": {"species": "Rattus norvegicus", "assay": "Inhibition of succinate oxidase in Wistar Albino rat liver mitochondria at 100 uM relative to control", "set-up": "scale not given: the % may be the effect or the level left"}, "Rattus norvegicus [14]": {"species": "Rattus norvegicus", "assay": "Effect on ADP/O ratio in Wistar Albino rat liver mitochondria at 75 uM in presence of sodium glutamate relative to control", "type": "functional", "in_short": "as §1"}, "Liver [15]": {"tested_on": "Liver", "assay": "Reduction of cytochrome c in rat liver mitochondria in presence of NADH at 200 uM", "type": "functional"}, "Rattus norvegicus [16]": {"species": "Rattus norvegicus", "assay": "Inhibition of NADH dehydrogenase in Wistar Albino rat liver mitochondria at 75 uM relative to control", "set-up": "scale not given: the % may be the effect or the level left"}, "Rattus norvegicus [17]": {"species": "Rattus norvegicus", "assay": "Effect on respiratory control coefficient in Wistar Albino rat liver mitochondria at 100 uM in presence of succinate relative to control", "type": "functional", "in_short": "as §1"}, "Rattus norvegicus [18]": {"species": "Rattus norvegicus", "assay": "Effect on oxygen consumption rate in Wistar Albino rat liver mitochondria assessed as inhibition in state 3 respiration at 50 uM in presence of succinate relative to control", "type": "functional", "set-up": "scale not given: the % may be the effect or the level left", "in_short": "as §1"}, "Rattus norvegicus [19]": {"species": "Rattus norvegicus", "assay": "Inhibition of succinate dehydrogenase in Wistar Albino rat liver mitochondria at 100 uM relative to control", "set-up": "scale not given: the % may be the effect or the level left"}, "Liver [20]": {"tested_on": "Liver", "assay": "Reduction of cytochrome c in rat liver mitochondria in presence of EDTA at 200 uM", "type": "functional"}, "Rattus norvegicus [21]": {"species": "Rattus norvegicus", "assay": "Effect on oxygen consumption rate in Wistar Albino rat liver mitochondria assessed as inhibition in state 3 respiration at 100 uM in presence of sodium glutamate relative to control", "type": "functional", "set-up": "scale not given: the % may be the effect or the level left", "in_short": "as §1"}, "Rattus norvegicus [22]": {"species": "Rattus norvegicus", "assay": "Inhibition of succinate-cytochrome c reductase in Wistar Albino rat liver mitochondria at 75 uM relative to control", "set-up": "scale not given: the % may be the effect or the level left"}, "Rattus norvegicus [23]": {"species": "Rattus norvegicus", "assay": "Effect on oxygen consumption rate in Wistar Albino rat liver mitochondria assessed as inhibition in state 4 respiration at 75 uM in presence of sodium glutamate relative to control", "type": "functional", "set-up": "scale not given: the % may be the effect or the level left", "in_short": "as §1"}, "Rattus norvegicus [24]": {"species": "Rattus norvegicus", "assay": "Inhibition of ATPase in Wistar Albino rat livers intact mitochondria at 100 uM relative to control", "set-up": "scale not given: the % may be the effect or the level left"}, "Rattus norvegicus [25]": {"species": "Rattus norvegicus", "assay": "Inhibition of cytochrome c oxidase in Wistar Albino rat liver mitochondria at 100 uM relative to control", "set-up": "scale not given: the % may be the effect or the level left"}, "Rattus norvegicus [26]": {"species": "Rattus norvegicus", "assay": "Inhibition of ATPase in Wistar Albino rat livers intact mitochondria at 75 uM relative to control", "set-up": "scale not given: the % may be the effect or the level left"}, "Rattus norvegicus [27]": {"species": "Rattus norvegicus", "assay": "Effect on respiratory control coefficient in Wistar Albino rat liver mitochondria at 50 uM in presence of sodium glutamate relative to control", "type": "functional", "in_short": "as §1"}, "Liver [28]": {"tested_on": "Liver", "assay": "Reduction of cytochrome c in rat liver mitochondria in presence of SOD and catalase at 200 uM", "type": "functional"}, "Rattus norvegicus [29]": {"species": "Rattus norvegicus", "assay": "Inhibition of cytochrome c oxidase in Wistar Albino rat liver mitochondria at 200 uM relative to control", "set-up": "scale not given: the % may be the effect or the level left"}, "Liver [30]": {"tested_on": "Liver", "assay": "Reduction of cytochrome c in rat liver mitochondria in presence of deferoxamine at 200 uM", "type": "functional"}, "Rattus norvegicus [31]": {"species": "Rattus norvegicus", "assay": "Inhibition of succinate oxidase in Wistar Albino rat liver mitochondria at 25 uM relative to control", "set-up": "scale not given: the % may be the effect or the level left"}, "Rattus norvegicus [32]": {"species": "Rattus norvegicus", "assay": "Inhibition of succinate dehydrogenase in Wistar Albino rat liver mitochondria at 25 uM relative to control", "set-up": "scale not given: the % may be the effect or the level left"}, "Rattus norvegicus [33]": {"species": "Rattus norvegicus", "assay": "Effect on oxygen consumption rate in Wistar Albino rat liver mitochondria assessed as inhibition in state 3 respiration at 25 uM in presence of sodium glutamate relative to control", "type": "functional", "set-up": "scale not given: the % may be the effect or the level left", "in_short": "as §1"}, "Rattus norvegicus [34]": {"species": "Rattus norvegicus", "assay": "Effect on respiratory control coefficient in Wistar Albino rat liver mitochondria at 75 uM in presence of succinate relative to control", "type": "functional", "in_short": "as §1"}, "Rattus norvegicus [35]": {"species": "Rattus norvegicus", "assay": "Effect on ADP/O ratio in Wistar Albino rat liver mitochondria at 50 uM in presence of sodium glutamate relative to control", "type": "functional", "in_short": "as §1"}, "Rattus norvegicus [36]": {"species": "Rattus norvegicus", "assay": "Inhibition of NADH dehydrogenase in Wistar Albino rat liver mitochondria at 200 uM relative to control", "set-up": "scale not given: the % may be the effect or the level left"}, "Rattus norvegicus [37]": {"species": "Rattus norvegicus", "assay": "Inhibition of succinate dehydrogenase in Wistar Albino rat liver mitochondria at 75 uM relative to control", "set-up": "scale not given: the % may be the effect or the level left"}, "Rattus norvegicus [38]": {"species": "Rattus norvegicus", "assay": "Inhibition of succinate oxidase in Wistar Albino rat liver mitochondria at 75 uM relative to control", "set-up": "scale not given: the % may be the effect or the level left"}, "Rattus norvegicus [39]": {"species": "Rattus norvegicus", "assay": "Inhibition of ATPase in Wistar Albino rat livers disrupted mitochondria at 75 uM relative to control", "set-up": "scale not given: the % may be the effect or the level left"}, "Rattus norvegicus [40]": {"species": "Rattus norvegicus", "assay": "Inhibition of cytochrome c oxidase in Wistar Albino rat liver mitochondria at 50 uM relative to control", "set-up": "scale not given: the % may be the effect or the level left"}, "Rattus norvegicus [41]": {"species": "Rattus norvegicus", "assay": "Effect on oxygen consumption rate in Wistar Albino rat liver mitochondria assessed as inhibition in state 3 respiration at 100 uM in presence of succinate relative to control", "type": "functional", "set-up": "scale not given: the % may be the effect or the level left", "in_short": "as §1"}}, "note": "Calls of active or inactive are those of the source. No cut-off for these calls is given here."}
{"smiles": "COc1c(O)cc2oc(-c3ccc(O)c(O)c3)cc(=O)c2c1O", "values": [{"measurement": "Activity", "setting": "Rattus norvegicus [1]", "result": 34.7, "unit": "%"}, {"measurement": "Activity", "setting": "Rattus norvegicus [2]", "result": 46, "unit": "%"}, {"measurement": "Activity", "setting": "Rattus norvegicus [3]", "result": 94, "unit": "%"}, {"measurement": "Activity", "setting": "Rattus norvegicus [4]", "result": 50, "unit": "%"}, {"measurement": "Activity", "setting": "Rattus norvegicus [5]", "result": 51, "unit": "%"}, {"measurement": "Activity", "setting": "Rattus norvegicus [6]", "result": 99, "unit": "%"}, {"measurement": "Activity", "setting": "Rattus norvegicus [7]", "result": 77, "unit": "%"}, {"measurement": "Activity", "setting": "Rattus norvegicus [8]", "result": 99.4, "unit": "%"}, {"measurement": "Activity", "setting": "Rattus norvegicus [9]", "result": 40.9, "unit": "%"}, {"measurement": "Activity", "setting": "Rattus norvegicus [10]", "result": 83, "unit": "%"}, {"measurement": "Activity", "setting": "Rattus norvegicus [11]", "result": 55.1, "unit": "%"}, {"measurement": "Activity", "setting": "Rattus norvegicus [12]", "result": 23, "unit": "%"}, {"measurement": "Activity", "setting": "Rattus norvegicus [13]", "result": 77, "unit": "%"}, {"measurement": "Activity", "setting": "Rattus norvegicus [14]", "result": 90.6, "unit": "%"}, {"measurement": "Activity", "setting": "Liver [15]", "result": "Active"}, {"measurement": "Activity", "setting": "Rattus norvegicus [16]", "result": 51, "unit": "%"}, {"measurement": "Activity", "setting": "Rattus norvegicus [17]", "result": 36.8, "unit": "%"}, {"measurement": "Activity", "setting": "Rattus norvegicus [18]", "result": 55.2, "unit": "%"}, {"measurement": "Activity", "setting": "Rattus norvegicus [19]", "result": 50, "unit": "%"}, {"measurement": "Activity", "setting": "Liver [20]", "result": "Active"}, {"measurement": "Activity", "setting": "Rattus norvegicus [21]", "result": 31.8, "unit": "%"}, {"measurement": "Activity", "setting": "Rattus norvegicus [22]", "result": 12, "unit": "%"}, {"measurement": "Activity", "setting": "Rattus norvegicus [23]", "result": 109, "unit": "%"}, {"measurement": "Activity", "setting": "Rattus norvegicus [24]", "result": 97, "unit": "%"}, {"measurement": "Activity", "setting": "Rattus norvegicus [25]", "result": 96, "unit": "%"}, {"measurement": "Activity", "setting": "Rattus norvegicus [26]", "result": 98, "unit": "%"}, {"measurement": "Activity", "setting": "Rattus norvegicus [27]", "result": 66.5, "unit": "%"}, {"measurement": "Activity", "setting": "Liver [28]", "result": "inactive"}, {"measurement": "Activity", "setting": "Rattus norvegicus [29]", "result": 82, "unit": "%"}, {"measurement": "Activity", "setting": "Liver [30]", "result": "inactive"}, {"measurement": "Activity", "setting": "Rattus norvegicus [31]", "result": 87, "unit": "%"}, {"measurement": "Activity", "setting": "Rattus norvegicus [32]", "result": 71, "unit": "%"}, {"measurement": "Activity", "setting": "Rattus norvegicus [33]", "result": 84.9, "unit": "%"}, {"measurement": "Activity", "setting": "Rattus norvegicus [34]", "result": 52.9, "unit": "%"}, {"measurement": "Activity", "setting": "Rattus norvegicus [35]", "result": 85, "unit": "%"}, {"measurement": "Activity", "setting": "Rattus norvegicus [36]", "result": 39, "unit": "%"}, {"measurement": "Activity", "setting": "Rattus norvegicus [37]", "result": 78, "unit": "%"}, {"measurement": "Activity", "setting": "Rattus norvegicus [38]", "result": 86, "unit": "%"}, {"measurement": "Activity", "setting": "Rattus norvegicus [39]", "result": 105, "unit": "%"}, {"measurement": "Activity", "setting": "Rattus norvegicus [40]", "result": 104, "unit": "%"}, {"measurement": "Activity", "setting": "Rattus norvegicus [41]", "result": 45.4, "unit": "%"}]}
